Biological target: G protein-activated inward rectifier potassium channel 4 (Homo sapiens) + G protein-activated inward rectifier potassium channel 1 (Homo sapiens) (UniProt P48544+P48549)
Assay: activation of Ba2+-sensitive GIRK1/4 currents – HEK-293 hGIRK1/4, whole-cell patch clamp, confirmation (AID 623976)
Details: HEK-293 hGIRK1/4, whole-cell patch clamp Ba2+-sensitive current
Method in brief: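 Test system: HEK-293 cells stably expressing human GIRK1/4 channels | Read-out basis: Capacitance-normalized Ba2+-sensitive steady-state current density, four-parameter logistic EC50 | Times: Recording 24-72 h post-plating | Medium: 20K extracellular bath solution, KCl-based pipette solution pH 7.4 | Technique: Whole-cell voltage clamp at -70 mV, 2 mM BaCl2-sensitive current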

G protein-activated inward rectifier potassium channel 4 (Homo sapiens) + G protein-activated inward rectifier potassium channel 1 (Homo sapiens), sequence (P48544 whole entry, looked up): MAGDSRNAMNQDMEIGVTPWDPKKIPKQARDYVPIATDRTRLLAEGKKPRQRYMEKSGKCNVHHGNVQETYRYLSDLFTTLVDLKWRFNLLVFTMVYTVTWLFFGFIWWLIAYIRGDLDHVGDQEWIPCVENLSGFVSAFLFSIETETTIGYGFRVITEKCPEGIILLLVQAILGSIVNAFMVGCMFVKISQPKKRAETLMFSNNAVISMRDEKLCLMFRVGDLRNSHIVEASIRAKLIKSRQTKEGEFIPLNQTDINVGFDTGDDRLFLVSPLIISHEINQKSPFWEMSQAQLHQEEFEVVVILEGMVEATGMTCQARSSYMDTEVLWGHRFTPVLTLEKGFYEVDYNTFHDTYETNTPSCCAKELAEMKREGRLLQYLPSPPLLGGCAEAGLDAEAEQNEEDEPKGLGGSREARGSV
G protein-activated inward rectifier potassium channel 4 (Homo sapiens) + G protein-activated inward rectifier potassium channel 1 (Homo sapiens), sequence (P48549 whole entry, looked up): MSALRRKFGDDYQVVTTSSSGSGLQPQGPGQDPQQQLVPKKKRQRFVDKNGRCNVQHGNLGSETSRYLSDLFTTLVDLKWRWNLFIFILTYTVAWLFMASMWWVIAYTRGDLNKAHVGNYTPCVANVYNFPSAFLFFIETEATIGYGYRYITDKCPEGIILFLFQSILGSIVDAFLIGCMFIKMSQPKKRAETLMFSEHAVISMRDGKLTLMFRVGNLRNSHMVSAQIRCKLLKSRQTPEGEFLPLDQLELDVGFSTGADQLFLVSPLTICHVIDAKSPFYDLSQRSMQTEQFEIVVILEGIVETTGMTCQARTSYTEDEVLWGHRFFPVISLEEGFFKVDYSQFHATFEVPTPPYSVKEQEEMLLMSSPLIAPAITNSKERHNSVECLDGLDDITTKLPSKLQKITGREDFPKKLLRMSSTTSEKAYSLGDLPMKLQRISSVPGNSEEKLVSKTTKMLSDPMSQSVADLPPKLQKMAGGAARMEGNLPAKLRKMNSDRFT

Cc1cc(NC(=O)Nc2ccc(F)c(F)c2)n(-c2ccccc2)n1
EC50: 1590 nM

Reference: PubChem BioAssay AID623976 (Vanderbilt High Throughput Screening Facility, 2012)
